One assay is filed under the species Homo sapiens. Briefly: Selectivity ratio of IC50 for human full-length recombinant HDAC1 expressed in baculovirus infected Sf9 insect cells to IC50 for human full-length recombinant HDAC6 expressed in baculovirus infected Sf9 insect cells.
The subject of assay [1] is Lewis lung carcinoma cell line. In words: Cytotoxicity against mouse LL/2 cells at 0.8 uM after 72 hrs in presence of paclitaxel by crystal violet staining-based assay relative to control. The assay is classed as functional, cell-based.
The subject of assay [2] is Lewis lung carcinoma cell line. In words: Cytotoxicity against mouse LL/2 cells at 0.8 uM after 72 hrs in presence of paclitaxel by crystal violet staining-based assay. The assay is classed as functional, cell-based.
Assay [3] relates to Lewis lung carcinoma cell line. In words: Cytotoxicity against mouse LL/2 cells at 0 to 10 uM after 72 hrs in presence of paclitaxel by MTT assay relative to control. It counts as functional, cell-based. In a few lines:
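Mouse LL/2 lung cancer cells cultured for 72 h with increasing inhibitor concentrations (0–10 μM) together with paclitaxel. Viability read by MTT. Combination assessed by the Chou-Talalay method as a combination index.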
In general terms: Tetrazolium assays rely on reduction of a dye to a coloured formazan, in cell work by metabolically active cells.

Assay [4] has as its target Histone deacetylase 1 (Homo sapiens) (UniProt Q13547). In words: Inhibition of HDAC1 in human A549 cells assessed as effect on histone H3 acetylation level at 1 uM after 24 hrs by Western blot analysis. The assay is classed as cell-based.
The target of assay [5] is T1, Protein deacetylase HDAC6 (Mus musculus) (UniProt Q9Z2V5).
T1 sequence (whole entry): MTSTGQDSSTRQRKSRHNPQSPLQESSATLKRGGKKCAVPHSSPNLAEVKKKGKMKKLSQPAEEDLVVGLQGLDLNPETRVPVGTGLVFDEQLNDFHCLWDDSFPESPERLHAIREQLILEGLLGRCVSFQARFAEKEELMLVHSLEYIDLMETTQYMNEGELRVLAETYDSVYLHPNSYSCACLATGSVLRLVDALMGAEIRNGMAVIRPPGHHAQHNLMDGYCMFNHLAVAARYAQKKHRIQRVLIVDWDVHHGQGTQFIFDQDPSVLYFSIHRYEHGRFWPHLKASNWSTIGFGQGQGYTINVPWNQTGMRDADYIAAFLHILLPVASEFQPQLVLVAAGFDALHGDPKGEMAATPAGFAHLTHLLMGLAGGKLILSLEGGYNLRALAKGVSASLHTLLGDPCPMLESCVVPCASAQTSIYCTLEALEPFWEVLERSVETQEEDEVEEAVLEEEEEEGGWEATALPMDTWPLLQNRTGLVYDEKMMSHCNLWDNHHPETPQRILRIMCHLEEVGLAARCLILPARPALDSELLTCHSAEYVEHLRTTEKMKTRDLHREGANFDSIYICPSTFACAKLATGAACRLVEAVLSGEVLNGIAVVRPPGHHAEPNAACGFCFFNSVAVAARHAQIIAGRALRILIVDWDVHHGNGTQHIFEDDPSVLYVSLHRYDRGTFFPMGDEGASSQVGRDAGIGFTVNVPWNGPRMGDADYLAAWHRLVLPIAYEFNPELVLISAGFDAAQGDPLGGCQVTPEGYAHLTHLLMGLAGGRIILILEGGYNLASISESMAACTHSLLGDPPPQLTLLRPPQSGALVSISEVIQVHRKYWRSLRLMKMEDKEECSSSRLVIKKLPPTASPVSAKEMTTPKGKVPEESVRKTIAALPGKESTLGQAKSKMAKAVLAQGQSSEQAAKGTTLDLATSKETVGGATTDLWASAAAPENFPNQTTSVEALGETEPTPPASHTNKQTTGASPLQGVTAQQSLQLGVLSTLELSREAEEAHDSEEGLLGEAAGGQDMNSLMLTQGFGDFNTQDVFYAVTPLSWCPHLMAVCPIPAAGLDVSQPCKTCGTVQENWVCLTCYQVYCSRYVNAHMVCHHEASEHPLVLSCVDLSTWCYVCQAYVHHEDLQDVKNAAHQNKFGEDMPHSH
In words: Inhibition of HDAC6 in mouse LL/2 cells assessed as induction of alpha tubulin acetylation at 0.8 uM after 24 hrs by Western blot analysis relative to control. The assay is classed as cell-based. (In western blotting, separated proteins are transferred to a membrane and probed.)

The target in assay [6] is T1, Protein deacetylase HDAC6 (Mus musculus). Briefly: Inhibition of HDAC6 in mouse LL/2 cells assessed as induction of alpha tubulin acetylation at 0.8 uM in presence of paclitaxel after 24 hrs by Western blot analysis relative to control. It counts as cell-based.
Assay [7] has the same target. In words: Inhibition of HDAC6 in mouse LL/2 cells assessed as induction of alpha tubulin acetylation at 4 uM in presence of paclitaxel after 24 hrs by Western blot analysis relative to control. It counts as cell-based.
The subject of assay [8] is Lewis lung carcinoma cell line. Briefly: Induction of multi-nuclei formation in mouse LL/2 cells at 0.8 uM after 24 hrs in presence of paclitaxel by 4',6-diamidino-2-phenylindole staining-based assay. It counts as functional, cell-based.
Assay [9] has as its target T1, Protein deacetylase HDAC6 (Mus musculus). In words: Inhibition of HDAC6 in mouse LL/2 cells assessed as reduction in PD-L1 expression at 2 to 10 uM after 24 hrs by Western blot analysis. The assay is classed as cell-based.
For assay [10] the target is unchanged. Briefly: Inhibition of HDAC6 in mouse LL/2 cells assessed as reduction in PD-L1 expression at 2 to 5 uM in presence of paclitaxel after 24 hrs by Western blot analysis. It counts as cell-based.
The test system of assay [11] is Lewis lung carcinoma cell line. In words: Antitumor activity against mouse LL/2 cells implanted in C57BL/6 mouse assessed as tumor growth inhibition at 20 mg/kg, po qd administered for 21 consecutive days. It counts as functional, organism-based.
The target in assay [12] is T1, Protein deacetylase HDAC6 (Mus musculus). Briefly: Inhibition of HDAC6 in mouse LL/2 cells assessed as reduction in PD-L1 expression at 10 uM after 24 hrs by Western blot analysis. The assay is classed as cell-based.
The subject of assay [13] is Lewis lung carcinoma cell line. In words: Antitumor activity against mouse LL/2 cells implanted in C57BL/6 mouse assessed as tumor growth inhibition at 10 mg/kg, ip qd administered for 5 days. It counts as functional, organism-based.
Assay [14] has as its system Lewis lung carcinoma cell line. Briefly: Decrease in PD-L1 expression in mouse LL/2 cells at 10 uM after 24 hrs by Western blot analysis.

The source made the active and inactive calls. The calls are words filed in the database; no cut-off is given here.

Histone deacetylase 1 (Homo sapiens), sequence (Q13547 whole entry): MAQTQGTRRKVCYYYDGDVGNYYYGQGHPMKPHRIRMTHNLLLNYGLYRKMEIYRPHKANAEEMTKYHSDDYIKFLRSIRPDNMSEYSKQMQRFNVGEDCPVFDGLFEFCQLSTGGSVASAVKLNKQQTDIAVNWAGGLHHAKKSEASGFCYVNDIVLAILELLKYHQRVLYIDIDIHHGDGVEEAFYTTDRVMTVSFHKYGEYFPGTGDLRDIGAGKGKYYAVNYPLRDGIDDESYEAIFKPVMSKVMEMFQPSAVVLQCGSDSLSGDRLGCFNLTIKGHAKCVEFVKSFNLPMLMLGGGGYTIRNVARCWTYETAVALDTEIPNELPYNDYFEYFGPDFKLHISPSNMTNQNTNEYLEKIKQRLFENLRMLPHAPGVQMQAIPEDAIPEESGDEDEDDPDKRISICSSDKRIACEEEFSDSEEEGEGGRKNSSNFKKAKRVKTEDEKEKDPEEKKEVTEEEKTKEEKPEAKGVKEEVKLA

For `Cc1ccc2c(=O)n(CCc3ccccc3)c(=O)n(Cc3ccc(C(=O)NO)cc3)c2c1`, the Ratio IC50 in the assay listed under Homo sapiens was found to be 64.

On to `O=C(NO)c1ccc(Cn2c(=O)n(CCc3ccc(O)cc3)c(=O)c3ccccc32)cc1`, for which the Ratio IC50 in the assay filed under Homo sapiens amounted to 1820.

In the case of `O=C(NO)c1ccc(Cn2c(=O)n(CCc3ccccc3)c(=O)c3ccccc32)s1`, in the assay listed under Homo sapiens, the Ratio IC50 was determined as 1150.

As for `O=C(NO)c1ccc(Cn2c(=O)n(CCc3ccccc3)c(=O)c3cc(Cl)ccc32)cc1`, in the assay filed under Homo sapiens, the Ratio IC50 was 539.

As for `O=C(NO)c1ccc(Cn2c(=O)n(CCc3ccccc3)c(=O)c3ccc(O)cc32)cc1`, the Ratio IC50 in the assay listed under Homo sapiens stood at 259.

In the case of `O=C(NO)c1ccc(Cn2c(=O)n(CCc3ccccc3)c(=O)c3ccccc32)cc1`, in the assay listed under Homo sapiens, the Ratio IC50 came out at 2790. Also, the outcome in assay [1], in assay [2], in assay [3] and in [8] was Active. Besides, the inhibition entry in assay [4] was “inactive”. Further, the fold change (FC) came to 42.7 in [5] and 74.7 in assay [6]. The inhibition entry in assay [7], in assay [9] and in assay [10] was “Active” each time. Further, the TGI entry in [11] was “inactive”.

With `O=C(NO)c1ccc(Cn2c(=O)n(CCc3ccccc3)c(=O)c3ccc(F)cc32)cc1`, the Ratio IC50 in the assay filed under Homo sapiens stood at 1180.

Regarding `O=C(NO)c1ccc(Cn2c(=O)n(CCc3ccccc3)c(=O)c3ccc(C(F)(F)F)cc32)cc1`, the Ratio IC50 in the assay listed under Homo sapiens came out at 13.

In the case of `O=C(CCCCCCC(=O)Nc1ccccc1)NO`, the inhibition entry in assay [12] was “inactive”.

For the compound `CC(=O)O[C@H]1C(=O)[C@@]2(C)[C@H]([C@H](OC(=O)c3ccccc3)[C@]3(O)C[C@H](OC(=O)[C@H](O)[C@@H](NC(=O)c4ccccc4)c4ccccc4)C(C)=C1C3(C)C)[C@]1(OC(C)=O)CO[C@@H]1C[C@@H]2O`, in [13], the TGI entry is “inactive”. Besides, in assay [14], the result was Active.

On to `O=C(NO)c1ccc(Cn2c(=O)n(CCc3ccccc3)c(=O)c3cccnc32)cc1`, for which the Ratio IC50 in the assay listed under Homo sapiens turned out to be 384.

In the case of `O=C(NO)c1ccc(Cn2c(=O)n(CCc3ccccc3)c(=O)c3ccc(C4CC4)cc32)cc1`, the Ratio IC50 in the assay listed under Homo sapiens came out at 86.

As for `COc1ccc(CCn2c(=O)c3ccccc3n(Cc3ccc(C(=O)NO)cc3)c2=O)cc1`, the Ratio IC50 in the assay listed under Homo sapiens came to 369.

For `COc1ccc2c(=O)n(CCc3ccccc3)c(=O)n(Cc3ccc(C(=O)NO)cc3)c2c1`, in the assay filed under Homo sapiens, the Ratio IC50 amounted to 235.

On to `O=C(NO)c1cc(Cn2c(=O)n(CCc3ccccc3)c(=O)c3ccccc32)cs1`, for which the Ratio IC50 in the assay listed under Homo sapiens is above 8.

`O=C(NO)c1ccc(Cn2c(=O)n(CCc3ccccc3)c(=O)c3cc(F)ccc32)cc1`: the Ratio IC50 in the assay listed under Homo sapiens was 235.

As for `O=C(NO)c1cccc(Cn2c(=O)n(CCc3ccccc3)c(=O)c3ccccc32)c1`, the Ratio IC50 in the assay filed under Homo sapiens was above 2.

Regarding `O=C(NO)c1ccc(Cn2c(=O)n(CCc3cccc(F)c3)c(=O)c3ccccc32)cc1`, the Ratio IC50 in the assay listed under Homo sapiens was 1320.

Turning to `O=C(NO)c1ccc(Cn2c(=O)n(CCc3ccccc3)c(=O)c3ccsc32)cc1`, the Ratio IC50 in the assay filed under Homo sapiens was found to be 443.

On to `O=C(NO)c1ccc(Cn2c(=O)n(CCc3cccc(C(F)(F)F)c3)c(=O)c3ccccc32)cc1`, for which the Ratio IC50 in the assay filed under Homo sapiens came out at 529. Further, the outcome in assay [2] was Active.

Consider `O=C(NO)c1ccc(Cn2c(=O)n(CCc3ccc(F)cc3)c(=O)c3ccccc32)cc1`, for which the Ratio IC50 in the assay listed under Homo sapiens is 470.

As for `O=C(NO)c1ccc(Cn2c(=O)n(CCc3ccccc3)c(=O)c3ccc(Cl)cc32)cc1`, the Ratio IC50 in the assay filed under Homo sapiens is 434.

The record behind these values is ChEMBL document CHEMBL4330076, “Quinazolin-2,4-dione-Based Hydroxamic Acids as Selective Histone Deacetylase-6 Inhibitors for Treatment of Non-Small Cell Lung Cancer” (J Med Chem, 2019).
